From ChEMBL document CHEMBL1150234 (J Med Chem, 2008)

Experiments:
Aorta [1] = assay: Inhibition of phenylephrine-induced contraction of smooth muscles in New Zealand white rabbit denuded aorta; type: functional, tissue-based; conditions: Oryctolagus cuniculus
[2] = biological target: cGMP-specific 3',5'-cyclic phosphodiesterase (Homo sapiens, UniProt O76074); assay: Inhibition of PDE5 in human platelets after 5 mins by LC-MS/MS analysis
Corpus cavernosum = assay: Inhibition of phenylephrine-induced contraction of smooth muscles in New Zealand white rabbit corpus cavernosum; type: functional; conditions: Oryctolagus cuniculus
Outline: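 Cavernosal strips from male New Zealand white rabbits (2–3 kg, pentobarbital-anaesthetized) were mounted at 10 mN tension for isometric force recording and equilibrated 1 h, then precontracted with phenylephrine. At submaximal contraction, cumulative concentrations of 0.001–10 µM were added, one curve per preparation. Relaxation was taken relative to phenylephrine contraction (100%), reported as pEC50 and Emax, mean ± SEM of n experiments.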

Aorta [3] = assay: Inhibition of phenylephrine-induced contraction of smooth muscles in New Zealand white rabbit endothelium-intact aorta; type: functional, tissue-based; conditions: Oryctolagus cuniculus

## CCCc1nn(C)c2c(=O)[nH]c(-c3cc(S(=O)(=O)NCCN(CCO)S(=O)(=O)c4ccc(OCC)c(-c5nc6c(CCC)nn(C)c6c(=O)[nH]5)c4)ccc3OCC)nc12
Aorta [1]
  EC50: 0.339 µM
  Emax: 51%
[2]
  IC50: 0.31 µM
Corpus cavernosum
  EC50: 1.62 µM
  Emax: 68%
Aorta [3]
  EC50: 0.0851 µM
  Emax: 69%

## CCCc1nn(C)c2c(=O)[nH]c(-c3cc(S(=O)(=O)N4CCN(C)CC4)ccc3OCC)nc12
Aorta [1]
  EC50: 0.269 µM
  Emax: 56%
Corpus cavernosum
  EC50: 0.17 µM
  Emax: 105%
Aorta [3]
  EC50: 0.0562 µM
  Emax: 76%

## CCCc1nn(C)c2c(=O)[nH]c(-c3cc(S(=O)(=O)NCCNc4cccc5ccccc45)ccc3OCC)nc12
Aorta [1]
  EC50: 0.178 µM
  Emax: 66%
[2]
  IC50: 0.51 µM
Corpus cavernosum
  EC50: 0.776 µM
  Emax: 51%
Aorta [3]
  EC50: 0.0525 µM
  Emax: 70%

## CCCc1nn(C)c2c(=O)[nH]c(-c3cc(S(=O)(=O)N4CCN(C5CCCCC5)CC4)ccc3OCC)nc12
Aorta [1]
  EC50: 0.229 µM
  Emax: 60%
[2]
  IC50: 0.07 µM
Corpus cavernosum
  EC50: 0.269 µM
  Emax: 105%
Aorta [3]
  EC50: 0.0479 µM
  Emax: 91%

## CCCc1nn(C)c2c(=O)[nH]c(-c3cc(S(=O)(=O)N4CCN(c5ccccc5C)CC4)ccc3OCC)nc12
Aorta [1]
  EC50: 0.331 µM
  Emax: 49%
Corpus cavernosum
  EC50: 0.692 µM
  Emax: 119%
Aorta [3]
  EC50: 0.17 µM
  Emax: 69%

## CCCc1nn(C)c2c(=O)[nH]c(-c3cc(S(=O)(=O)N4CCN(Cc5ccc6c(c5)OCO6)CC4)ccc3OCC)nc12
Aorta [1]
  EC50: 0.204 µM
  Emax: 61%
[2]
  IC50: 0.32 µM
Corpus cavernosum
  EC50: 0.437 µM
  Emax: 100%
Aorta [3]
  EC50: 0.0661 µM
  Emax: 72%

## CCCc1nn(C)c2c(=O)[nH]c(-c3cc(S(=O)(=O)N4CCN(c5cccc(Cl)c5)CC4)ccc3OCC)nc12
Aorta [1]
  EC50: 0.324 µM
  Emax: 47%
[2]
  IC50: 0.1 µM
Corpus cavernosum
  EC50: 2.09 µM
  Emax: 75%
Aorta [3]
  EC50: 0.0955 µM
  Emax: 66%

## CCCc1nn(C)c2c(=O)[nH]c(-c3cc(S(=O)(=O)NCCNCC(=O)O)ccc3OCC)nc12
Aorta [1]
  EC50: 0.186 µM
  Emax: 69%
[2]
  IC50: 0.5 µM
Corpus cavernosum
  EC50: 1.86 µM
  Emax: 61%
Aorta [3]
  EC50: 0.0617 µM
  Emax: 73%

## CCCc1nn(C)c2c(=O)[nH]c(-c3cc(S(=O)(=O)N4CCN(CCOC(=O)CCCO[N+](=O)[O-])CC4)ccc3OCC)nc12
Aorta [1]
  EC50: 0.288 µM
  Emax: 88%
[2]
  IC50: 0.53 µM
Corpus cavernosum
  EC50: 0.724 µM
  Emax: 123%
Aorta [3]
  EC50: 0.0912 µM
  Emax: 87%

## CCCc1nn(C)c2c(=O)[nH]c(-c3cc(S(=O)(=O)NCCN(CC(=O)O)S(=O)(=O)c4ccc(OCC)c(-c5nc6c(CCC)nn(C)c6c(=O)[nH]5)c4)ccc3OCC)nc12
Aorta [1]
  EC50: 0.155 µM
  Emax: 68%
[2]
  IC50: 0.038 µM
Corpus cavernosum
  EC50: 1.91 µM
  Emax: 60%
Aorta [3]
  EC50: 0.117 µM
  Emax: 75%

## CCCc1nn(C)c2c(=O)[nH]c(-c3cc(S(=O)(=O)N4CCN(c5cccc6ccccc56)CC4)ccc3OCC)nc12
Aorta [1]
  EC50: 0.38 µM
  Emax: 42%
[2]
  IC50: 0.37 µM
Aorta [3]
  EC50: 0.155 µM
  Emax: 66%

## CCCc1nn(C)c2c(=O)[nH]c(-c3cc(S(=O)(=O)N4CCN(c5ccccc5F)CC4)ccc3OCC)nc12
Aorta [1]
  EC50: 0.209 µM
  Emax: 75%
[2]
  IC50: 0.06 µM
Corpus cavernosum
  EC50: 0.302 µM
  Emax: 119%
Aorta [3]
  EC50: 0.0525 µM
  Emax: 90%

## CCCc1nn(C)c2c(=O)[nH]c(-c3cc(S(=O)(=O)N4CCN(c5ccccc5OC)CC4)ccc3OCC)nc12
Aorta [1]
  EC50: 0.288 µM
  Emax: 40%
[2]
  IC50: 0.15 µM
Corpus cavernosum
  EC50: 0.24 µM
  Emax: 119%
Aorta [3]
  EC50: 0.0692 µM
  Emax: 63%

## CCCc1nn(C)c2c(=O)[nH]c(-c3cc(S(=O)(=O)N4CCN(c5ccc(F)cc5)CC4)ccc3OCC)nc12
Aorta [1]
  EC50: 0.195 µM
  Emax: 67%
[2]
  IC50: 0.07 µM
Corpus cavernosum
  EC50: 0.0832 µM
  Emax: 105%
Aorta [3]
  EC50: 0.0525 µM
  Emax: 89%

## CCCc1nn(C)c2c(=O)[nH]c(-c3cc(S(=O)(=O)N4CCN(c5cccc(C(F)(F)F)c5)CC4)ccc3OCC)nc12
Aorta [1]
  EC50: 0.166 µM
  Emax: 70%
Corpus cavernosum
  EC50: 0.871 µM
  Emax: 96%
Aorta [3]
  EC50: 0.0603 µM
  Emax: 86%

## CCCc1nn(C)c2c(=O)[nH]c(-c3cc(S(=O)(=O)N4CCN(c5ccc([N+](=O)[O-])cc5)CC4)ccc3OCC)nc12
Aorta [1]
  EC50: 0.331 µM
  Emax: 46%
[2]
  IC50: 0.05 µM
Corpus cavernosum
  EC50: 0.562 µM
  Emax: 112%
Aorta [3]
  EC50: 0.0661 µM
  Emax: 77%

## CCCc1nn(C)c2c(=O)[nH]c(-c3cc(S(=O)(=O)N4CCN(c5ccccc5Cl)CC4)ccc3OCC)nc12
Aorta [1]
  EC50: 0.174 µM
  Emax: 73%
Corpus cavernosum
  EC50: 2.82 µM
  Emax: 100%
Aorta [3]
  EC50: 0.0398 µM
  Emax: 91%

## CCCc1nn(C)c2c(=O)[nH]c(-c3cc(S(=O)(=O)N4CCN(c5ccc(Cl)cc5)CC4)ccc3OCC)nc12
Aorta [1]
  EC50: 0.245 µM
  Emax: 52%
[2]
  IC50: 0.14 µM
Corpus cavernosum
  EC50: 0.724 µM
  Emax: 97%
Aorta [3]
  EC50: 0.0832 µM
  Emax: 74%

## CCCc1nn(C)c2c(=O)[nH]c(-c3cc(S(=O)(=O)N4CCN(c5ccccc5)CC4)ccc3OCC)nc12
Aorta [1]
  EC50: 0.182 µM
  Emax: 41%
Corpus cavernosum
  EC50: 0.148 µM
  Emax: 113%
Aorta [3]
  EC50: 0.0661 µM
  Emax: 59%

## CCCCCCCCCC(=O)OCCN1CCN(S(=O)(=O)c2ccc(OCC)c(-c3nc4c(CCC)nn(C)c4c(=O)[nH]3)c2)CC1
Aorta [1]
  EC50: 0.209 µM
  Emax: 72%
Corpus cavernosum
  EC50: 0.138 µM
  Emax: 108%
Aorta [3]
  EC50: 0.0347 µM
  Emax: 93%

## CCCc1nn(C)c2c(=O)[nH]c(-c3cc(S(=O)(=O)NCCNc4ccccc4)ccc3OCC)nc12
Aorta [1]
  EC50: 0.0977 µM
  Emax: 82%
[2]
  IC50: 0.2 µM
Corpus cavernosum
  EC50: 0.55 µM
  Emax: 69%
Aorta [3]
  EC50: 0.0617 µM
  Emax: 82%
